Experimental data reported in ChEMBL document CHEMBL4020742, “Design and optimization of purine derivatives as in vivo active PDE10A inhibitors” (Bioorg Med Chem, 2017).

These compounds were tested against T1, cAMP and cAMP-inhibited cGMP 3',5'-cyclic phosphodiesterase 10A (Homo sapiens, UniProt Q9Y233) (assay: Inhibition of recombinant human N-terminal GST-tagged PDE10A1 (2 to 789 residues) expressed in baculovirus infected Sf9 cells at 5 uM using fluorescein-labeled cAMP as substrate preincubated for 15 mins followed by substrate addition measured after 30 mins by IMAP fluorescence polarization assay relative to control).
T1 sequence (Q9Y233 whole entry, the tested form may be a part): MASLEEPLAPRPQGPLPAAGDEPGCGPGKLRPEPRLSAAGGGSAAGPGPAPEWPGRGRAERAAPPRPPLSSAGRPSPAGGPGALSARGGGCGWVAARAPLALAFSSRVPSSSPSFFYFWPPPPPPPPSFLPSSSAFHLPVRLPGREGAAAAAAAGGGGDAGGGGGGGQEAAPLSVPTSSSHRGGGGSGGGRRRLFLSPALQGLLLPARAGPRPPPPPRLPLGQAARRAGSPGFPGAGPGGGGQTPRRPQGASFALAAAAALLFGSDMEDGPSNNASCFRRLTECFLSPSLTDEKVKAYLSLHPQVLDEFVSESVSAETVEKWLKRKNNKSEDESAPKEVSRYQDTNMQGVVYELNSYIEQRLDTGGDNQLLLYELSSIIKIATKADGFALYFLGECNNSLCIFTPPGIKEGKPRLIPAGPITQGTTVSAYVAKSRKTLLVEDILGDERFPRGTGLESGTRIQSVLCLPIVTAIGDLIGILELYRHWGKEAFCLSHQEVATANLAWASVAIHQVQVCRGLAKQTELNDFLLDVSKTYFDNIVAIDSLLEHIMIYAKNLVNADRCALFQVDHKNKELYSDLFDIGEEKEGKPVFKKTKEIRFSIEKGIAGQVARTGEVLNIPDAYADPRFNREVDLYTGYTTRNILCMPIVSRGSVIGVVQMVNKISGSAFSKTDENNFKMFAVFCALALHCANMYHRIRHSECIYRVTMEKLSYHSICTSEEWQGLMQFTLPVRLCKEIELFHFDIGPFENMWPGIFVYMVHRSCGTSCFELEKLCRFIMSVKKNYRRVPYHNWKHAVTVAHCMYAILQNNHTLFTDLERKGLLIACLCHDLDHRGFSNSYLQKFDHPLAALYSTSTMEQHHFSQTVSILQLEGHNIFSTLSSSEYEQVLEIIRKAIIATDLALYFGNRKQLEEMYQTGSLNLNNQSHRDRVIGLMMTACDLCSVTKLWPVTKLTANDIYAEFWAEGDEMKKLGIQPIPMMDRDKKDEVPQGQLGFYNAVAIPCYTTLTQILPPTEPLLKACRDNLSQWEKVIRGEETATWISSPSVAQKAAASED
Procedure, shortened: (§1)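 Recombinant PDE4A1A, PDE2A1 or PDE10A1 was incubated with compound (1% DMSO, duplicate) for 15 min at RT. Fluorescein-cAMP was then added for 30 min at RT, and the reaction was stopped with IMAP binding reagent (1 h, dark). FP was read at Ex485/Em535. Inhibition was set against no-enzyme and DMSO controls. IC50 came from a four-parameter logistic fit; values are the mean of at least two measurements.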

inhibition | Structure (SMILES)
98% | Cc1nc2c(N3CCOCC3)nccn2c1NCCc1c(Cl)cccc1Cl
24% | Cc1nc2c(N3CCOCC3)nccn2c1NC(=O)Cc1ccc2ccccc2c1
70% | Cc1nc2c(N3CCOCC3)nccn2c1NCc1ccccc1-c1ccncc1
88% | Cc1nc2c(N3CCOCC3)nccn2c1NCc1ccc(-c2cnn(C)c2)cc1
97% | Cc1nc2c(N3CCOCC3)ncnc2n1Cc1ccc(-c2cccnc2)cc1
83% | COc1ccc(CCNc2c(C)nc3c(N4CCOCC4)nccn23)cc1OC
82% | Cc1nc2c(N3CCOCC3)nccn2c1NCCc1ccc2c(c1)OCO2
87% | Cc1nc2c(N3CCOCC3)ncnc2n1Cc1ccccc1Br
13% | c1ccc(CCn2cnc3c(N4CCOCC4)ncnc32)cc1
39% | Cc1nc2c(N3CCOCC3)nccn2c1NCc1ccccc1-c1ccc(C(C)(C)C)cc1
73% | Cc1nc2c(N3CCOCC3)nccn2c1NCc1ccccc1Br
20% | COc1cccc(CCn2cnc3c(N4CCOCC4)ncnc32)c1
74% | Cc1ccc(-c2ccc(CNc3c(C)nc4c(N5CCOCC5)nccn34)cc2)cc1
90% | CCOC(=O)c1ccc(Cn2c(C)nc3c(N4CCOCC4)ncnc32)cc1
47% | Cc1nc2c(N3CCOCC3)nccn2c1NC(=O)Cc1c(Cl)cccc1Cl
77% | Cc1nc2c(N3CCOCC3)nccn2c1NCc1ccc(Br)cc1
70% | Clc1cccc(Cl)c1Cn1cnc2c(N3CCOCC3)ncnc21
87% | COc1ccc(-c2ccc(CNc3c(C)nc4c(N5CCOCC5)nccn34)cc2)cc1
78% | Cc1nc2c(N3CCOCC3)nccn2c1NCCc1ccc2ccccc2c1
60% | COc1ccc(-c2ccccc2CNc2c(C)nc3c(N4CCOCC4)nccn23)cc1
66% | c1ccc(Cn2cnc3c(N4CCOCC4)ncnc32)cc1
61% | Cc1nc2c(N3CCOCC3)nccn2c1NCc1ccccc1-c1cncnc1

inhibition | Structure (SMILES)
77% | Cc1nc2c(N3CCOCC3)nccn2c1NCc1ccc(-c2ccccc2Cl)cc1
63% | Cc1nc2c(N3CCOCC3)nccn2c1NCc1ccccc1-c1ccc2ccccc2c1
87% | Cc1nc2c(N3CCOCC3)nccn2c1NCc1ccccc1-c1ccccc1Cl
51% | Cc1nc2c(N3CCOCC3)nccn2c1NC(=O)Cc1ccccc1
85% | COc1cc(Cn2cnc3c(N4CCOCC4)ncnc32)cc(OC)c1
54% | Cc1nc2c(N3CCOCC3)nccn2c1NCc1ccc(-c2ccc3ccccc3c2)cc1
68% | Cc1noc(C)c1-c1ccccc1CNc1c(C)nc2c(N3CCOCC3)nccn12
79% | Cc1nc2c(N3CCOCC3)nccn2c1NCc1ccc(-c2cncnc2)cc1
11% | O=C(Cn1cnc2c(N3CCOCC3)ncnc21)c1ccccc1
57% | Cc1ccc(-c2ccccc2CNc2c(C)nc3c(N4CCOCC4)nccn23)cc1
51% | COc1ccc(-c2ccccc2CNc2c(C)nc3c(N4CCOCC4)nccn23)cc1OC
38% | Cc1nc2c(N3CCOCC3)nccn2c1NCc1ccc(-c2ccc(C(C)(C)C)cc2)cc1
74% | Cc1nc2c(N3CCOCC3)nccn2c1NCCc1ccccc1
44% | Cc1nc2c(N3CCOCC3)nccn2c1NC(=O)Cc1ccc2c(c1)OCO2
55% | Cc1nc2c(N3CCOCC3)nccn2c1NCc1ccc(-c2ccccc2)cc1
81% | COc1ccc(CCNc2c(C)nc3c(N4CCOCC4)nccn23)cc1Br
50% | COc1ccc(CC(=O)Nc2c(C)nc3c(N4CCOCC4)nccn23)cc1OC
64% | Cc1nc2c(N3CCOCC3)nccn2c1NCc1ccccc1-c1cnn(C)c1
76% | Cc1nc2c(N3CCOCC3)nccn2c1NCc1ccccc1-c1cccnc1
75% | Cc1nc2c(N3CCOCC3)nccn2c1NCc1ccccc1-c1ccccc1
80% | COc1ccc(CCNc2c(C)nc3c(N4CCOCC4)nccn23)cc1-c1ccccc1

These compounds were tested against T1, cAMP and cAMP-inhibited cGMP 3',5'-cyclic phosphodiesterase 10A (assay: Inhibition of recombinant human N-terminal GST-tagged PDE10A1 (2 to 789 residues) expressed in baculovirus infected Sf9 cells using fluorescein-labeled cAMP as substrate preincubated for 15 mins followed by substrate addition measured after 30 mins by IMAP fluorescence polarization assay).
Procedure, shortened: as §1

IC50 | Structure (SMILES)
447 nM | Cc1nc2c(N3CCOCC3)nccn2c1NCCc1c(Cl)cccc1Cl
61 nM | Cc1nc2c(N3CCOCC3)ncnc2n1Cc1ccc(-c2cccnc2)cc1
